Assay results: ChEMBL document CHEMBL1629690, “Development of hexadecyloxypropyl tenofovir (CMX157) for treatment of infection caused by wild-type and nucleoside/nucleotide-resistant HIV” (Antimicrob Agents Chemother, 2010)

Columns and labels:
Format in all cases: cell-based
[1] = Cytotoxicity against human HuH7 cells after 24 hrs by XTT assay; conditions: huh-7, 24 h
Outline: (§1)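 Six-concentration growth-inhibition test: 10 to 0.032 μM for the prodrug and TDF, up to 100 μM for TFV, with Triton X-100 run in parallel. Cell lines were split 1:2 the day before and seeded at 5 × 10^3 to 2 × 10^4 cells/well, with adherent lines left overnight. Dendritic cells were derived with GM-CSF/IL-4 for 7 days, then LPS 10 ng/ml for 2 days. Viability was read by XTT.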

HeLa = assay: Cytotoxicity against human HeLa cells after 24 hrs by XTT assay; outline: as §1
HepG2 = assay: Cytotoxicity against human HepG2 cells after 24 hrs by XTT assay; conditions: hepg2, 24 h; outline: as §1
[2] = Cytotoxicity against human ME180 cells after 24 hrs by XTT assay; conditions: me-180, 24 h; outline: as §1
PBMC = assay: Cytotoxicity against PHA/IL-2-stimulated human PBMC after 24 hrs by XTT assay; outline: as §1
[3] = Cytotoxicity against human dendritic cells after 24 hrs by XTT assay; outline: as §1
CEM-SS = assay: Cytotoxicity against human CEM-SS cells after 24 hrs by XTT assay; outline: as §1

Measured: Activity

CC(C)OC(=O)OCOP(=O)(CO[C@H](C)Cn1cnc2c(N)ncnc21)OCOC(=O)OC(C)C.O=C(O)/C=C/C(=O)O [TENOFOVIR DISOPROXIL FUMARATE]
Non-toxic: all assays above
